Where two headings read alike, the source gives them in different places.
Legend:
L1210 (BR−) cells = assay: internalization by confocal fluorescence microscopy and flow cytometry; assay type: cell-based, murine; settings: 5 µM, 37 °C
WI38 (BR−) cells = assay: as above; assay type: cell-based, human; settings: 5 µM, 37 °C
[1] = test system: BR+ cancer cell lines (L1210FR, MX-1, ID8); assay: internalization by confocal fluorescence microscopy and flow cytometry; assay type: cell-based; settings: 5 µM, 37 °C
Summary of the method: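 Adherent cells were seeded at 5 × 10^5 cells/mL overnight, then given medium containing 5 µM fluorescent probe. For leukemia cells, 1 mM DMSO stock was spiked into fresh suspensions to 5 µM final. Incubation ran 30 min–24 h at 37 °C; cells were then trypsinized as needed and washed twice in PBS. Flow cytometry used 488 nm excitation, 515–545 nm emission, ~10,000 cells. Confocal imaging used 488 nm excitation, 505–550 nm bandpass, 63× water objective.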

BR+ and BR- cell lines = assay: internalization of fluorescence-labeled paclitaxel by CFM and flow cytometry; assay type: cell-based; settings: Figure S1
Summary of the method: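 After probe exposure, cells trypsinised if needed, washed twice in PBS and resuspended in PBS. Flow cytometry: 488 nm excitation, emission at 530 nm (30 nm bandpass, 515–545 nm), about 10,000 cells counted per experiment, FITC fluorescence distribution analysed. Confocal: two-photon laser-scanning microscope, 488 nm excitation, emission 527 ± 23 nm (505–550 nm bandpass), cells on uncoated coverslip slide.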

[2] = test system: MX-1 human breast carcinoma cell line (BR+); assay: standard MTT cytotoxicity assay, continuous incubation; assay type: cell-based
[3] = test system: ID8 murine ovarian carcinoma cell line (BR+); assay: as above; assay type: cell-based; settings: read-out: Cytotoxicity IC50, ID8; incubation at 37 °C for 48 h
[4] = test system: L1210FR murine lymphocytic leukemia cell line (BR+); assay: as above; assay type: cell-based
[5] = test system: L1210 murine lymphocytic leukemia cell line (BR−); assay: as above; assay type: cell-based; settings: read-out: Cytotoxicity IC50, L1210; incubation at 37 °C for 48 h
[6] = test system: WI38 human lung fibroblast cell line (BR−); assay: as above; assay type: cell-based
[7] = test system: MX-1 human breast carcinoma cell line (BR+); assay: MTT Assay 2: 24 h incubation, PBS wash, GSH-OEt addition, further 48 h; assay type: cell-based; settings: read-out: Cytotoxicity IC50, MX-1, Assay 2, GSH-OEt (6 equiv.), additional 48 h
Summary of the method: (§1)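 Cells grown in supplemented RPMI-1640 (5% FBS, 5% NuSerum, 1% PenStrep) at 37 °C, 5% CO2, then seeded at 0.5–1.5 × 10^4 cells/well. Test compound (from DMSO stock; DMSO ≤1%) was added for 24 h at 37 °C. Medium was then removed, cells were washed with PBS, and GSH-OEt (6 equiv. to conjugate) in fresh medium was added for 48 h more (72 h total). MTT (0.5 mg/mL, 3 h), formazan dissolved in acidic isopropanol/Triton X-100, A570. IC50 from four-parameter logistic fit; triplicate.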

[8] = test system: L1210FR murine lymphocytic leukemia cell line (BR+); assay: as above; assay type: cell-based; settings: read-out: Cytotoxicity IC50, L1210FR, Assay 2, GSH-OEt (6 equiv.), additional 48 h
Summary of the method: as §1

[9] = test system: L1210FR murine lymphocytic leukemia cell line (BR+); assay: MTT Assay 3: 24 h incubation, GSH-OEt addition without washing, further 48 h; assay type: cell-based; settings: read-out: Cytotoxicity IC50, L1210FR, Assay 3, GSH-OEt (6 equiv.) added without wash, additional 48 h
Summary of the method: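 L1210FR suspension cells in supplemented RPMI-1640 were exposed to test compound at 37 °C for 24 h; DMSO ≤1%. GSH-OEt (6 equiv.) in medium was then added directly, without washing, for a further 48 h (72 h total). Viability was read by MTT (0.5 mg/mL in PBS, 3 h, 37 °C), solubilized in 0.1 N HCl/isopropanol with 10% Triton X-100, at 570 nm. IC50 by four-parameter logistic fit; triplicate runs.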

[10] = test system: BR+ cancer cell lines (MX-1, L1210FR, ID8); assay: MTT cytotoxicity, text summaries pooled over BR+ cancer cell lines; assay type: cell-based
Summary of the method: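 Adherent cells seeded at 8,000–10,000/well and held 24 h at 37 °C before dosing; leukemia cells at 0.5–0.8 × 10^4/well suspended directly in test solutions. Final 0.5–5,000 nM from DMSO stocks, 37 °C, 5% CO2, 48 h or 72 h. Assay 2: 24 h exposure, PBS wash, GSH-OEt (6 equiv. to conjugate) added, further 48 h. MTT 0.5 mg/mL in PBS, 3 h, 37 °C.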

[11] = read-out: Cytotoxicity IC50, MX-1, Assay 1, 37 °C, 72 h, no GSH-OEt
[12] = read-out: Cytotoxicity IC50, MX-1, incubation at 37 °C for 48 h
[13] = read-out: Cytotoxicity IC50, L1210FR, Assay 1, 37 °C, 72 h, no GSH-OEt
[14] = read-out: Cytotoxicity IC50, L1210FR, incubation at 37 °C for 48 h
[15] = read-out: Cytotoxicity IC50, WI38, Assay 1, 37 °C, 72 h, no GSH-OEt
[16] = read-out: Cytotoxicity IC50, WI38, incubation at 37 °C for 48 h

Biotin-NH-PEG3-(CH2)2-NH-FITC [probe 5]
internalization into L1210 cells (L1210 (BR−) cells): no appreciable internalization
internalization into WI38 cells (WI38 (BR−) cells): no appreciable internalization
internalization into BR+ cancer cell lines [1]: highly target-specific and efficient internalization

7-(4-Fluoresceinyl)butanoylpaclitaxel [compound 6]
internalization across BR+ and BR- cell lines (BR+ and BR- cell lines): nonspecific internalization

Biotin-(SS-Linker)-SB-T-1214 [conjugate 4]
IC50 [2, 11]: 4.66 ± 0.87 nM
IC50 [2, 12]: 15.4 ± 4.2 nM
IC50 [3]: 4.32 ± 1.58 nM
IC50 [4, 13]: 12.3 ± 2.8 nM
IC50 [4, 14]: 13.4 ± 6.8 nM
IC50 [5]: 481 ± 34 nM
IC50 [6, 15]: 645 ± 97 nM
IC50 [6, 16]: 670 ± 89 nM
IC50 [7]: 3.85 ± 0.14 nM
IC50 [8]: 5.15 ± 2.85 nM
IC50 [9]: 2.92 ± 2.34 nM
potency times lower than free taxoid 3 against three BR+ cancer cell lines ([10]; 48 h incubation): 3–30 times
cancer cell selectivity (BR-specificity), BR+ cancer cells vs BR− WI38 cells ([10]; Assay 2): two-orders of magnitude difference
IC50 ([10]; read-out: Cytotoxicity IC50, BR+ cancer cells (MX-1, L1210FR), Assay 2, range, 24 h, PBS wash, GSH-OEt, additional 48 h): 3.85 to 6.6 nM

CC(=O)O[C@@]12CO[C@@H]1C[C@H](O)[C@@]1(C)C(=O)[C@H](OC(=O)C3CC3)C3=C(C)[C@@H](OC(=O)[C@H](O)[C@H](C=C(C)C)NC(=O)OC(C)(C)C)C[C@@](O)([C@@H](OC(=O)c4ccccc4)[C@H]21)C3(C)C [Taxoid 3, SB-T-1214, reference compound]
IC50 [2, 11]: 2.66 ± 0.16 nM
IC50 [2, 12]: 4.13 ± 2.59 nM
IC50 [3]: 0.17 ± 0.14 nM
IC50 [4, 13]: 2.32 ± 1.41 nM
IC50 [4, 14]: 4.18 ± 1.8 nM
IC50 [5]: 7.05 ± 1.38 nM
IC50 [6, 15]: 4.89 ± 2.24 nM
IC50 [6, 16]: 5.23 ± 0.27 nM
IC50 ([10]; read-out: Cytotoxicity IC50, MX-1 and L1210FR, free drug, range, 72 h incubation (Assay 1)): 2.32 to 2.66 nM
